The source made the active and inactive calls.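 Rule for the calls, unless noted: active = fluorescence slope higher than the sample average by over 3 SD (cut at about -0.22 in these data, passing the limit was not always enough); inactive = the rest.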

The term inhibition denotes the drop in the measured response relative to a control, in per cent.

Assay [1] is described as follows: inhibitors of TNFa-induced NFkB p65 translocation, primary screen, imaging, HUVEC, MLSMR starter and 10KST1 sets (AID 438;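 active = inhibition above 20% together with a positive visual image hit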;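 note: compound added about 3h40 before a 20 min TNFalpha stimulation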;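 for inhibition: signal is the nuclear over cytoplasmic p65 intensity ratio per well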). The settings on record: HUVEC TNFa-induced p65 nuclear translocation; cell count: measured here: nuclei count (cytotoxicity indicator), at 2.08 µM; inhibition: at 2 µM, stronger effect = higher value, 0% TNFa-plus-vehicle, 100% no-TNFa wells.
A short description of assay [2]: endothelial E-selectin expression blockers – imaging, HUVEC, immunofluorescence, MLSMR starter and 10KST1 sets, primary screen (AID 487;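 active = visually confirmed hit in the image check and inhibition above 20%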;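 for inhibition: signal is fraction of cell area covered by stained E-selectin grains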;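 for nuclei count: 100% = median nuclei count of all wells on the same plate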). The note with it: HUVEC TNFalpha-induced E-selectin immunofluorescence imaging, at 2 µM; inhibition: stronger effect = higher value; nuclei count: measured here: cell number, toxicity.
Assay [3] can be described thus: Primary imaging screen for DUSP6 inhibitors that restore phospho-Erk in transfected HeLa cells, chemical complementation (AID 609;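 active = compounds giving at least 50% inhibition in the cell-based MKP-3 phosphatase rescue imaging test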;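 for inhibition: phospho-Erk level distribution per well compared with pooled transfected vehicle control wells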). The settings on record: HeLa MKP-3 transfected, phospho-Erk imaging KS statistic, at 10 µM, cells stimulated with TPA for 15 min.
The target of assay [4] is Dual specificity protein phosphatase 6 (Homo sapiens) (UniProt Q16828). Described as above. The note with it: HeLa MKP-3 transfected, phospho-Erk imaging KS statistic; at 10 µM; stronger effect = higher value; cells stimulated with TPA for 15 min.
Sequence of Dual specificity protein phosphatase 6 (Homo sapiens) (Q16828 whole entry, looked up): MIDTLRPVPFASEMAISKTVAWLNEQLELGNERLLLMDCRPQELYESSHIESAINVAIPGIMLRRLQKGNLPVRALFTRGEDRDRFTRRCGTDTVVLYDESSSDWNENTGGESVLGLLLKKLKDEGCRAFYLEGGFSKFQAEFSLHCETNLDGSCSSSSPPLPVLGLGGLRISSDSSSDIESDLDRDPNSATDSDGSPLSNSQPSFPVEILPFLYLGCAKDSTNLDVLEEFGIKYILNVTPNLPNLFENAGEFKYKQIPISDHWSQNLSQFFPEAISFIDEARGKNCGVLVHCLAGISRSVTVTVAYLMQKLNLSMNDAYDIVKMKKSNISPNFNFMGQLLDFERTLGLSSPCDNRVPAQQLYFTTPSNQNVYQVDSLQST
For assay [5], the target named is Voltage-gated potassium channel subunit beta-2 (Rattus norvegicus) (UniProt P62483). In words: inhibitors of rat Kvbeta2 reductase activity – biochemical, NADPH fluorescence, primary screen (AID 622).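 Note: slope of raw intensity against log time taken from 70 to 1610 s.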 The settings on record: recombinant KvBeta, 4-cyanobenzaldehyde reduction, at 10 µM, stronger effect = higher value.
Sequence of Voltage-gated potassium channel subunit beta-2 (Rattus norvegicus) (P62483 whole entry, looked up): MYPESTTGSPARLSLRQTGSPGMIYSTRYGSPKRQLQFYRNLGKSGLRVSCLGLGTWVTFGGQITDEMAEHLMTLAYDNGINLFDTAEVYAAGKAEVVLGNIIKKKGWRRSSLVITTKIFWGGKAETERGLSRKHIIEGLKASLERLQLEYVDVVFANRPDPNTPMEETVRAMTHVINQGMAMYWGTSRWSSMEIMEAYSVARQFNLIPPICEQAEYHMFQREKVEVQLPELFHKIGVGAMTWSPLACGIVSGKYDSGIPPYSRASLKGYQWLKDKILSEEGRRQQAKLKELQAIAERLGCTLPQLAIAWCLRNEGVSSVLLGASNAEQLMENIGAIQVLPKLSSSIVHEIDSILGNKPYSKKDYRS
Assay [6] shares this target. Kind of assay: enhancers of rat Kvbeta2 NADPH turnover – biochemical, NADPH fluorescence, primary screen (AID 623;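 active = NADPH fluorescence slope more negative than the mean of all samples by about 3 SD, 99.7% confidence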;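 note: fluorescence intensity change per second fitted from 20 to 320 s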). The note with it: Recombinant KvBeta, NADPH fluorescence decrease slope, 10 min; at 10 µM; stronger effect = lower value.
The target in assay [7] is Muscarinic acetylcholine receptor M4 (Homo sapiens) (UniProt P08173). In words: M4-linked GIRK flux change, two-sided – cell-based, HEK293 M4/GIRK, thallium flux, BTC-AM, M4 allosteric agonist project, primary screen (AID 625;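 active = fluorescence slope after compound addition differing from the mean of all tested samples at 99.7% confidence, mostly higher but some lower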;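 note: thallium influx through GIRK channels coupled to M4 in HEK293 cells with BTC-AM dye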). The note with it: at 10 µM, actives lie on both sides. A digest of the protocol: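 Material: M4/GIRK1/GIRK2 stable HEK293 cell line. Medium: pH 7.3 thallium assay buffer. Dosing: single compound concentration, 10 µM final. Schedule: 1 h dye loading, 2 min kinetic read. Measured by: kinetic fluorescence with BTC-AM dye. Read-out: post-addition slope, 15–24 s, of baseline-normalized fluorescence. Benchmarks: carbachol and DMSO controls.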
Sequence of Muscarinic acetylcholine receptor M4 (Homo sapiens) (P08173 whole entry, looked up): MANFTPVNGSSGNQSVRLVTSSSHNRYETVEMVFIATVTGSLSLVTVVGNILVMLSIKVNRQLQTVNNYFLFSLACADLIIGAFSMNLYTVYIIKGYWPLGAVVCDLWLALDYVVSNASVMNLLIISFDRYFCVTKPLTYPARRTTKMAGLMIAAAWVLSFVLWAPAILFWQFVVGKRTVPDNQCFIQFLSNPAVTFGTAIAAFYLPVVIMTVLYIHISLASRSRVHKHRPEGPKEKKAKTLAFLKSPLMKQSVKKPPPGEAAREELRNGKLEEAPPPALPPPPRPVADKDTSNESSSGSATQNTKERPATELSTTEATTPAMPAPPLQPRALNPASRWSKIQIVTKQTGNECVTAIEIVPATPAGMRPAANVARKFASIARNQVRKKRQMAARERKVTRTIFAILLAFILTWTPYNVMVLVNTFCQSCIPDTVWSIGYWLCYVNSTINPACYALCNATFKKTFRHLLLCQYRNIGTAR

Assay [8] is described as follows: inhibitors of larval lipid processing in zebrafish, primary screen, whole organism, PED6 fluorescence, gall bladder and intestine (AID 686;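 active = a full or partial loss of lipid-probe fluorescence in the fish gall bladder, intestine or both, judged by eye; inactive = no fluorescence loss, or compound toxic to the fish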;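 note: larvae 5 to 7 days old with five fish per well; signal comes from phospholipase A2 cleavage of quenched PED6 carried via bile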). The settings on record: Zebrafish larvae PED6 lipid processing, fluorescence scoring; screened at 20 µM (by protocol). The method in brief: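 System: live zebrafish larvae aged 5-7 days, whole organism; measure: graded gall bladder and intestinal fluorescence inhibition per well; incubation: overnight exposure; reagent: ingested quenched lipid PED6 at 100 nM; signal: By-eye fluorescence microscopy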

A short description of assay [9]: loss of swimming-algae plug formation – whole organism, Chlamydomonas reinhardtii, WT vs cilia-less mutant, absorbance, 96-well, primary screen (AID 463189;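 active = inhibition at or above 50% relative to wild type and mutant plate controls; inactive = inhibition below 50%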;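 note: 0% = wild type cc124 cells in DMSO and 100% = ciliumless bld1 mutant cells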). The settings on record: Chlamydomonas reinhardtii gravitaxis, OD600 absorbance, 2 days; at 10 µM; stronger effect = higher value.
Setting [10] is: measured here: cell density z-score.
[11] abbreviates: measured here: nuclear c-Myc green intensity z-score.
The mark [12] stands for this setting: measured here: nuclear pErk red intensity z-score, stronger effect = higher value.

`O=c1cc(N2CCCCC2)nc2n1CCCS2`: the cell count in assay [1] was 568. For the same compound, the inhibition was 2.3% (inactive) in [1], 20.6% (inactive) in [2], 29.7% (inactive) in [4] and 33.9% (inactive) in assay [9]. In assay [2], this compound gave a nuclei count of 149%. The values for the z-score in assay [3] (setting [10]), in [3] (setting [11]) and in [3] (setting [12]) were 0.266, -0.928 and -0.473, respectively. Besides, the fluorescence slope in assay [5] was -0.39 (inactive); in assay [7], 0.00586 (inactive). For the same compound, the NADPH fluorescence slope in assay [6] was -1.9e-05 (inactive). In assay [8], the outcome was inactive.
As to `CSc1cc(C)nc(N(C)C(C)=O)n1`, in [1], the cell count was 672. The inhibition in assay [1] is -1.4% (inactive); in assay [2] it was -9.4% (inactive); in assay [4] it was 5.35% (inactive); in assay [9], -6.47% (inactive). The nuclei count in assay [2] was determined as 145%. Besides, the z-score in assay [3] (setting [10]) is -2.7; in assay [3] (setting [11]) it was 1.16; in assay [3] (setting [12]), 0.496. The fluorescence slope was -0.421 (inactive) in [5] and 0.00511 (inactive) in [7]. The NADPH fluorescence slope in assay [6] was -5.5e-05 (inactive). In addition, in assay [8], the result was inactive.
With `Cc1cc2nncn2c(Cc2ccccc2)n1`, in assay [1], the cell count worked out at 407. Further, the inhibition in [1] was -7.4% (inactive); in [2], -152% (inactive); in [4], -6.59% (inactive); in assay [9], -3.56% (inactive). In addition, the nuclei count in assay [2] was found to be 183%. In addition, the figures for the z-score in assay [3] (setting [10]), in assay [3] (setting [11]) and in [3] (setting [12]) were -1.1, 0.267 and 0.816, respectively. The fluorescence slope was -0.428 (inactive) in assay [5] and 0.00485 (inactive) in assay [7]. Besides, in [6], the NADPH fluorescence slope is -0.000108 (inactive). For the same compound, the call in [8] was inactive.
As for `c1ccc2c(c1)[nH]c1c(N3CCN(C4CCCCC4)CC3)ncnc12`, the cell count in [1] was found to be 601. In addition, the inhibition in [1] was -21% (inactive); in [2] it was -59.2% (inactive); in [4], 27.4% (inactive); in [9] it was 18.4% (inactive). For the same compound, in assay [2], the nuclei count stood at 172%. Further, the z-score was 0.663 in [3] (setting [10]), -1.44 in assay [3] (setting [11]) and -1.01 in assay [3] (setting [12]). Further, the values for the fluorescence slope in assay [5] and in [7] were -0.169 (inactive) and 0.00557 (inactive), respectively. For the same compound, the NADPH fluorescence slope in [6] is -1.6e-05 (inactive). For the same compound, in [8], the result was inactive.
`CN(CCCCCNC(=O)/C=N/O)Cc1ccccc1`: the cell count in assay [1] was found to be 661. In addition, the inhibition in [1] is -11.4% (inactive); in assay [2] it was -47.5% (inactive); in [4] it was 5.35% (inactive); in [9], 27.9% (inactive). Also, the nuclei count in assay [2] is 99.4%. For the same compound, the results for the z-score in assay [3] (setting [10]), in [3] (setting [11]) and in assay [3] (setting [12]) were -0.0258, 0.279 and -0.452, respectively. The results for the fluorescence slope in [5] and in assay [7] were -0.537 (inactive) and 0.00725 (inactive), respectively. The NADPH fluorescence slope in [6] is -6.5e-05 (inactive). Further, the outcome in [8] was inactive.
Consider `COC(=O)[C@H]1CCCN1C(=O)Nc1cccc(Oc2c(F)c(F)c(F)c(F)c2F)c1`, for which the cell count in [1] was 709. Further, the inhibition is -2.1% (inactive) in assay [1], 2.5% (inactive) in assay [2], 13.4% (inactive) in assay [4] and 36.9% (inactive) in [9]. The compound also had a nuclei count in assay [2] of 205%. Further, the z-score is 0.848 in [3] (setting [10]), 0.709 in [3] (setting [11]) and 0.784 in assay [3] (setting [12]). The fluorescence slope in assay [5] is -0.396 (inactive); in assay [7], 0.00536 (inactive). The NADPH fluorescence slope in [6] is -4.7e-05 (inactive). In assay [8], the compound was classed as inactive.
Turning to `O=c1c(-c2ccc(Cl)cc2)[n+]([O-])c2ccccc2n1O`, in assay [1], the cell count amounted to 517. Moreover, the inhibition in assay [1] is -16.1% (inactive); in assay [2], -12.5% (inactive); in [4], 15.9% (inactive); in assay [9], 33.5% (inactive). The nuclei count in [2] was found to be 170%. For the same compound, the z-score in assay [3] (setting [10]) came out at 0.0473; in assay [3] (setting [11]), 0.796; in assay [3] (setting [12]), 0.573. For the same compound, the fluorescence slope in [5] was -0.31 (inactive); in [7], 0.0132 (active). The NADPH fluorescence slope in assay [6] was -3.9e-05 (inactive). Also, the call in [8] was inactive.
